M1 ag: activates the M1 muscarinic receptor | AID 626 | 64,000 compounds, 3% hits | B-score at 10 µM | CHO-M1 cells, Fluo-4 calcium fluorescence, agonist mode; hits give high values;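 active = fluorescence rise, raw or as B-score row- and column-corrected plate score, outside the 99.7% band of its plate's samples, either direction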
M1 antag: antagonists of rat M1 muscarinic receptor; 64,000 compounds, 3.4% hits; B-score at 10 µM; P08482; AID 628; CHO-M1 cells, Fluo-4 calcium, ACh EC80 antagonist mode; hits give low values;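 active = calcium fluorescence response, raw or row-and-column corrected B-score, differing from the plate sample mean either way at a set confidence level, mostly lower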
S1P1 ag pot: activates or potentiates agonism at human S1P1 receptor | activation, % at 9.5 µM | 56,000 compounds, 0.57% hits | S1P1 CRE-bla cells, forskolin, beta-lactamase FRET, potentiator mode; S1P1 agonist co-added at EC20, 2 nM; 100% = saturating reference agonist, 0% = basal | P21453;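 active = activation above a cutoff set at the mean activation of all tested compounds plus 3 SD, cut at about 54% in these data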;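 also: forskolin at 4 µM as EC80 and the EC20 agonist is SEW2871; 100% = SEW2871 at its EC100 plus forskolin at EC80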
S1P3 ag: agonists of human S1P3 receptor. Q99500. S1P3 NFAT-BLA reporter cells, agonism, FRET ratio; relative to 1 µM S1P, basal subtracted. activation, % at 4.5 µM. 60,000 compounds, 0.1% hits. AID 373;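 active = activation above the screen-wide mean plus 3 SD, cut at about 4.5% in these data, passing the limit was not always enough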
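Measure – % activation relative to 1 µM S1P (100%), per plate · System – stable CHO line with human S1P3, Gα16, NFAT-BLA reporter · Timing – cells plated overnight, compound 4 h 37 °C, substrate 2 h RT · Technique – fluorescent BLA substrate, ex 405 nm, em 460/535 nm ratio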
D1 allo mod: D1 dopamine receptor (human) allosteric modulation. 58,000 compounds, 5.9% hits. AID 641. HEK293 D1, CRE-luciferase, dopamine EC30 potentiation; actives deviate in either direction. B-score at 10 µM. P21728;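 active = luminescence count or its row- and column-corrected plate score outside the 99.7% band of the plate's sample wells, on either side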
Target sequence (P21728 whole entry, looked up): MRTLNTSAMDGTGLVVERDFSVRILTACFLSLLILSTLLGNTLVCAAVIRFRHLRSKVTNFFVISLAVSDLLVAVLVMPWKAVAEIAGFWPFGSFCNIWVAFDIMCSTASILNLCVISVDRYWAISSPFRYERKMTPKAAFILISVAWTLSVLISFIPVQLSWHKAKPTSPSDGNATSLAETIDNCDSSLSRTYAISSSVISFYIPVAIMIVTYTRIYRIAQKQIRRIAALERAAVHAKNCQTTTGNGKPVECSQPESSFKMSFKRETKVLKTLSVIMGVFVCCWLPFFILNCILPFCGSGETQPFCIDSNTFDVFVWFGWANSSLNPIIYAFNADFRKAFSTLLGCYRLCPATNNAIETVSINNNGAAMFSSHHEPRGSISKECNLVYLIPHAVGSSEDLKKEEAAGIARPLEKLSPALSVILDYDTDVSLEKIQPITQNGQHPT
Numbers without * were called inactive; . = no result given. This is a sample that favours compounds with a hit; in the whole collection about 11% have one here.

SMILES	M1 ag	M1 antag	S1P1 ag pot	S1P3 ag	D1 allo mod
Cc1cc(OCC(=O)Nc2ccncc2)ccc1Br	5.4	-1.8	-9	-1	-3.3*
CCN(CC)Cc1c(O)ccc2c(-c3ccccc3)cc(=O)oc12	0.92	-0.49	-20	0	-1.9
CCOc1cc(S(=O)(=O)N2CCN(CC)CC2)ccc1Cl	1.6	0.12	-12	-1	0.47
CC(c1ccco1)N(C(=O)COc1ccc(Cl)cc1Cl)c1ccccn1 (centres undefined)	1.6	-1.8	.	.	-7.3*
CCOC(=O)N1CCN(C(c2ccc(F)cc2)c2sc3nc(C)nn3c2O)CC1 (centres undefined)	-0.52	0.16	-3	-1	-0.25
O=C(Nc1nc2c(s1)CCCC2)C1COc2ccccc2O1 (centres undefined)	0.53	1	-10	-1	-6.9*
Cc1ccc(S(=O)(=O)NC2=NCN(C3CCCCC3)CN2)cc1	-0.015	-0.52	-13	0	0.26
CC1CC(C)CN(CCCNC(=O)C2CCCN(c3nnc(N4CCCC4=O)s3)C2)C1 (centres undefined)	1	-0.022	-23	-1	0.26
O=C(NCc1ccco1)c1cc2ccc(O)cc2oc1=O	1.8	1.1	-154	12*	-0.24
CCOC(=O)c1sc(-c2ccc(OC)cc2)cc1N	-0.27	-0.066	-2	0	0.44
CCOC(=O)c1c(C2COc3ccccc3O2)csc1NC(=O)c1ccco1 (centres undefined)	0.63	-0.071	.	0	0.46
COc1cccc(-c2cn3nc4c(nc3n2)CCCC4)c1	0.074	0.39	-6	0	-4.8*
COc1ccc(NC(=O)CN2CCN(CC(=O)Nc3ccccc3Cl)CC2)cc1Cl	1	0.035	26	-1	0.45
O=C1C(c2ccncc2)=C(O)c2ccccc21	-0.87	-0.28	-5	0	-2.5*
O=S(=O)(NCCSc1nnc(-c2ccco2)n1-c1ccccc1)c1ccccc1	1.2	0.74	.	-1	11*
CCn1nnc(NC(=O)c2cccnc2)n1	-0.96	0.77*	-2	-2	0.0048
Cc1cc(C)n(S(=O)(=O)c2cc(C(=O)O)c(Cl)cc2Cl)n1	-1.3	2.3*	.	-1	1.9
CN(C)c1nc(Oc2ccc(/C=N/O)cc2)nc(N(C)C)n1	-2e-05	0.83	.	-1	0.98
Cc1onc(-c2c(F)cccc2Cl)c1C(=O)Nc1ccc(S(=O)(=O)Nc2ncccn2)cc1	-0.56	-0.23	-5	0	0.06
O=C(/C=C\Nc1ccccn1)c1ccccc1	0.069	-0.49	-11	0	-6.9*
COc1ccccc1CNC(=O)c1cc2c(=O)n(C)c3ccccc3c2n1C	0.59	-0.61	-17	0	0.49
Cc1ccccc1-n1c(SCc2ccccn2)nc2n[nH]c(C)c2c1=N	-0.44	-0.9	-22	0	2.3
COc1cccc(C(=O)Nc2ccc(NC(=O)C(C)(C)C)cn2)c1	-1.1	-0.31	.	.	-6.3*
Cc1cc2nnc(SCC(=O)NCc3ccco3)n2c2ccccc12	0.2	0	17	0	0.74
Cn1cc(-c2nc3ccccc3[nH]2)c2ccccc21	-0.66	-0.053	-16	-1	-4.1*
SMILES	M1 ag	M1 antag	S1P1 ag pot	S1P3 ag	D1 allo mod
COc1cc(NS(C)(=O)=O)c(OC)cc1NC(=O)c1cccc(F)c1	-0.64	1.7	-8	-1	-0.0069
O=C(CCCCCN1C(=O)CCC1=O)NCc1ccccc1	-1.3	2.1*	6	-1	1.1
CC1=C(C(N)=O)C(c2ccncc2)n2nc(-c3ccccc3Cl)nc2N1 (centres undefined)	0.9	0.53	-4	0	0.69
CN=c1scc(C)n1/N=C/c1ccc2c(c1)OCO2	0.8	-0.11	-13	0	-3.2*
O=C(NC1=NCCS1)C1COc2ccccc2O1 (centres undefined)	-0.6	-0.7	15	0	-5.4*
COc1ccc(Cc2nnn(CC(=O)O)n2)cc1	-2	1.2	-45	0	0.52
Nc1ccc(C(=O)OCCCc2nc3ccccc3[nH]2)cc1	0.32	0.86*	1	-1	-0.67
Cc1nc2ccccc2c(=O)n1NC(=O)COc1ccccc1	.	.	2	-2	-2.9*

Source: PubChem (several laboratories)
